Reference: PubChem BioAssay
The source made the active and inactive calls.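 The calls were made as follows, unless noted: active = viability at or below 10% of carrier control in both of two separate runs; inconclusive = viability at or below 10% in only one of the two runs; inactive = the rest.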

Tests used:
[1] = reducers of endogenous Her2 protein level, primary screen, SKBR3 breast tumor cells, AlphaScreen, ATP viability (AID 461;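 active = Her2 level under about 52% in both replicate screens, with viability over 70% of control, limit read from the data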;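 as to Her2 level: lower value means less Her2 protein in the cells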;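 as to viability: percent of carrier control wells set as 100% viability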); conditions: 18-24 h, measured here: SKBR3 viability, ATP luminescence, at 10 µM
[2] = molecular target: Receptor tyrosine-protein kinase erbB-2 (Homo sapiens) (UniProt P04626); experiment: as above; conditions: 18-24 h, at 10 µM, stronger effect = lower value
Receptor tyrosine-protein kinase erbB-2 (Homo sapiens), sequence (P04626 whole entry, looked up): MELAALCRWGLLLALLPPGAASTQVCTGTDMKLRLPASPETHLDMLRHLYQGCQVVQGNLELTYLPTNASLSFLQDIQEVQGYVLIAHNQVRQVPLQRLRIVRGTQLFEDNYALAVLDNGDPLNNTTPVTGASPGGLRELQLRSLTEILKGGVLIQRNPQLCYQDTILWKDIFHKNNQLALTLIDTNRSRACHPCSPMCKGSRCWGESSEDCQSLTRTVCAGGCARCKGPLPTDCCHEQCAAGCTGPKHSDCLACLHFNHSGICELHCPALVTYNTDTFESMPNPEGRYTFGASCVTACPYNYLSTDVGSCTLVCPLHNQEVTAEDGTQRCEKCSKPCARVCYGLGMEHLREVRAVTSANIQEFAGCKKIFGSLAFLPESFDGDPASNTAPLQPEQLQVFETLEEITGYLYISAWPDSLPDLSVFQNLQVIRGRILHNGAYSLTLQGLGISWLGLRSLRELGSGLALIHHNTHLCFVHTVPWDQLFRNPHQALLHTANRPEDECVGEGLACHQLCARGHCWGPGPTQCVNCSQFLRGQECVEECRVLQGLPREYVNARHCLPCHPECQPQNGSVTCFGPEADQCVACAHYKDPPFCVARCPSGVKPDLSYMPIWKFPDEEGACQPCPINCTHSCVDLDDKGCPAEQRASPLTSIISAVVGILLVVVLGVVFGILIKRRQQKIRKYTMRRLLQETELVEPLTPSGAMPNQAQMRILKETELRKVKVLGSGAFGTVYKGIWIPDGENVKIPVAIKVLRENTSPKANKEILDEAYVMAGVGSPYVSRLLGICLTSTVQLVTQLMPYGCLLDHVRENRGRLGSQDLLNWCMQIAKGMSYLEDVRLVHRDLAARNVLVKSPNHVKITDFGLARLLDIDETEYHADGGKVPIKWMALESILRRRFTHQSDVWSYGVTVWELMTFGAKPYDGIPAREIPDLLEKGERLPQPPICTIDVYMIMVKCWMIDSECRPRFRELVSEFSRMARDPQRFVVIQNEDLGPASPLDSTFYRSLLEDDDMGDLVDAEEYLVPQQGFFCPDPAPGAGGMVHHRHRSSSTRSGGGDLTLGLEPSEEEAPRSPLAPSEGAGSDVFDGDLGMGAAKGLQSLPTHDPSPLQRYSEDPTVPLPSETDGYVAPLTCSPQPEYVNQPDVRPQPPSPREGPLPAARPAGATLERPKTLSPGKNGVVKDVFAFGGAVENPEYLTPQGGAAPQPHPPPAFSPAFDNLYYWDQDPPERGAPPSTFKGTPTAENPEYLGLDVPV

[3] = SK-BR-3 cell growth inhibitors, pilot screen, 24 h, human (AID 572); conditions: SK-BR-3 viability, CellTiter-Glo luminescence, at 10 µM, stronger effect = lower value;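 also: compound exposure lasted between 18 and 24 h rather than exactly 24 h; 100% = carrier-treated control wells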
[4] = HUVEC growth inhibition – cell-based, human, primary screen (AID 575;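 active = viability at or below 30% in both replicate assays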;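 also: 100% = median of untreated cell wells with 0.1% DMSO on each plate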); conditions: HUVEC proliferation, CellTiter-Glo luminescence, 72 h; at 10 µM; stronger effect = lower value
How it was run: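 system = HUVEC primary cells | amount = 1250 cells/well | buffer or medium = supplemented EBM, 2% fetal bovine serum | dosing = single-point 10 µM, DMSO 0.1% final | times = 72 h compound incubation | detection = CTG luminescence | read-out = % viability relative to median vehicle-well signal on each plate | control set = vehicle and MePR control wells | format = collagen-coated 384-well format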

[5] = growth inhibitors of H69AR lung tumor, primary screen, human, duplicate replicates (AID 580;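 active = viability at or under a set limit in both replicates, limit being median viability minus 3 SD, cut at about 48% in these data, passing the limit was not always enough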;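 also: 100% = mean luminescence of untreated wells and 0% = no signal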); conditions: H69AR lung tumor cells viability, ATP luminescence, 72 h; at 10 µM; stronger effect = lower value
[6] = reversal of MRP1-mediated doxorubicin resistance, pilot screen, H69AR cells, doxorubicin co-treatment (AID 601;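 active = viability loss from added drug above about 55%, and viability with drug at most 40%, in both replicates, limit read from the data, passing the limit was not always enough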); conditions: CellTiter-Glo, 72 h, at 10 µM; for differential viability (reversal): stronger effect = higher value
[7] = 384-well plate pilot, post-Golgi transport modulator project, inhibition of yeast transport mutant growth (AID 636; in the data active = inhibition above about 31%); conditions: absorbance 615 nm, about 18 h, stronger effect = higher value
[8] = growth suppression of yeast trafficking mutant, preliminary HTS, modulators of trafficking downstream of Golgi apparatus project, 1536-format plate, OD 615 nm (AID 637; in the data active = inhibition above about 30%); conditions: yeast transport mutant growth, absorbance 615 nm, 18 h; stronger effect = higher value
[9] = H69AR cells + 2 uM doxorubicin, measured here: viability with 2 uM doxorubicin, stronger effect = lower value
[10] = H69AR cells, compound alone cytotoxicity

| SMILES | viability [1] | Her2 level [2] | viability [3] | viability [4] | viability [5] | differential viability (reversal) ([6]; H69AR cells + 2 uM doxorubicin) | viability [6, 9] | viability [6, 10] | inhibition [7] | inhibition [8] |
| --- | --- | --- | --- | --- | --- | --- | --- | --- | --- | --- |
| N#CC1=C(N)Oc2n[nH]c(-c3ccncc3)c2C1c1ccsc1 (stereo not given) | 88% | 95% (inactive) | 88% (inactive) | 113% (inactive) | 87.7% (inactive) | -6.48% (inactive) | 94.2% | 87.7% | 0.53% (inactive) | -4% (inactive) |
| O=c1c2cc(Cl)ccc2[nH]c(=S)n1Cc1ccco1 | 84.5% | 81% (inactive) | 84.5% (inactive) | 93.6% (inactive) | 86.7% (inactive) | -1.27% (inactive) | 88% | 86.7% | -8.13% (inactive) | 10.2% (inactive) |
| COCCNC(=O)C(C)OC(=O)c1nsc(Cl)c1Cl (stereo not given) | 103% | 108% (inactive) | 103% (inactive) | 110% (inactive) | 99.3% (inactive) | 4.84% (inactive) | 94.5% | 99.3% | -1.08% (inactive) | 25.7% (inactive) |
| CCOC(=O)c1[nH]c2ccc(Br)cc2c1NC(=O)CNC | 93% | 99.5% (inactive) | 93% (inactive) | 101% (inactive) | 87.3% (inactive) | -0.115% (inactive) | 87.5% | 87.3% | -2.37% (inactive) | 8.85% (inactive) |
| O=C1CC(c2ccc(Cl)cc2)n2nc(N3C(=O)c4ccccc4C3=O)nc2N1 (stereo not given) | 106% | 93% (inactive) | 106% (inactive) | 95.5% (inactive) | 91.8% (inactive) | -2.29% (inactive) | 94.1% | 91.8% | -3.16% (inactive) | 4.59% (inactive) |
| CCOC(=O)c1c(-c2cccs2)csc1NC(=O)CCCC(=O)O | 110% | 87% (inactive) | 110% (inactive) | 78.3% (inactive) | 83.4% (inactive) | 1.06% (inactive) | 82.4% | 83.4% | -5.79% (inactive) | -3.27% (inactive) |
| CCc1ccc(NC(=O)CSc2nnc(Cc3cccn3C)n2-c2ccc(OC)cc2)cc1 | 86% | 75% (inactive) | 86% (inactive) | 61.1% (inactive) | 95.6% (inactive) | -4.31% (inactive) | 99.9% | 95.6% | 1.03% (inactive) | 4.5% (inactive) |
| Cc1ccccc1NC(=O)NCCCN1CCN(C2CCCCC2)CC1 | 102% | 102% (inactive) | 102% (inactive) | 104% (inactive) | 95.8% (inactive) | 2.42% (inactive) | 93.4% | 95.8% | -1.04% (inactive) | 0.16% (inactive) |
| CC(=O)N1CCC2(CC1)CC(=O)c1cc(OCC(=O)NCc3ccco3)ccc1O2 | 106% | 112% (inactive) | 106% (inactive) | 106% (inactive) | 83.5% (inactive) | -4.33% (inactive) | 87.9% | 83.5% | 0.92% (inactive) | -3.17% (inactive) |
| COc1cccc(NC(=O)N[C@@H](Cc2ccccc2)C(=O)O)c1 | 94% | 91.5% (inactive) | 94% (inactive) | 93.8% (inactive) | 114% (inactive) | 19.6% (inactive) | 94.5% | 114% | -4.46% (inactive) | 2.06% (inactive) |
| Cc1ccc(C(C)C)c(OCCn2c(=O)oc3ccccc32)c1 | 89% | 133% (inactive) | 89% (inactive) | 87.9% (inactive) | 95.8% (inactive) | 13.5% (inactive) | 82.3% | 95.8% | 0.79% (inactive) | -3.83% (inactive) |
| CC(=O)NC(Cc1ccccc1)C(=O)NC1CCN(C(=O)c2cnccn2)CC1 (stereo not given) | 122% | 88% (inactive) | 122% (inactive) | 104% (inactive) | 96.2% (inactive) | 1.21% (inactive) | 95% | 96.2% | -4.86% (inactive) | 8.52% (inactive) |
| COC(=O)c1cc(Br)c(=O)n(-c2ccc(OC)cc2)c1 | 96.5% | 93.5% (inactive) | 96.5% (inactive) | 100% (inactive) | 94.5% (inactive) | 7.62% (inactive) | 86.8% | 94.5% | -2.8% (inactive) | 0.65% (inactive) |
| COc1ccc2nc(NC(=O)C(NS(=O)(=O)c3cccs3)C(C)C)sc2c1 (stereo not given) | 90.5% | 77% (inactive) | 90.5% (inactive) | 70.7% (inactive) | 92.7% (inactive) | 5.86% (inactive) | 86.9% | 92.7% | -2.5% (inactive) | -5.64% (inactive) |
| CCN(Cc1nc2ccccc2c(=O)[nH]1)Cc1nc2cc(OC)c(OC)cc2c(=O)[nH]1 | 88.5% | 114% (inactive) | 88.5% (inactive) | 99.5% (inactive) | 89.8% (inactive) | -2.33% (inactive) | 92.1% | 89.8% | 0.54% (inactive) | 9.83% (inactive) |
| Cc1c(C(=O)OCC(C)C)[nH]c2c1C(=O)CC(c1ccco1)C2 (stereo not given) | 80.5% | 58% (inactive) | 80.5% (inactive) | 18.5% (active) | 24.1% (active) | -22.6% (inactive) | 46.6% | 24.1% | -1.2% (inactive) | -3.28% (inactive) |

| SMILES | viability [1] | Her2 level [2] | viability [3] | viability [4] | viability [5] | differential viability (reversal) ([6]; H69AR cells + 2 uM doxorubicin) | viability [6, 9] | viability [6, 10] | inhibition [7] | inhibition [8] |
| --- | --- | --- | --- | --- | --- | --- | --- | --- | --- | --- |
| Nc1ncnc(Nc2ccccc2C(F)(F)F)n1 | 93.5% | 110% (inactive) | 93.5% (inactive) | 99.5% (inactive) | 95.6% (inactive) | 2.26% (inactive) | 93.3% | 95.6% | 5.19% (inactive) | -11.2% (inactive) |
| CS(=O)(=O)N(Cc1nc2sc3c(c2c(=O)[nH]1)CCCC3)C1CCCCC1 | 91% | 112% (inactive) | 91% (inactive) | 77.9% (inactive) | 84% (inactive) | 1.24% (inactive) | 82.7% | 84% | -4.8% (inactive) | -0.49% (inactive) |
| CN1C(=O)C2(NCCc3c2[nH]c2ccccc32)c2ccccc21 (stereo not given) | 114% | 100% (inactive) | 114% (inactive) | 86.8% (inactive) | 109% (inactive) | 12.9% (inactive) | 96% | 109% | -3.82% (inactive) | 6.07% (inactive) |
| CCOC(=O)COc1ccc(S(=O)(=O)Nc2ccc3c(c2)OCO3)cc1 | 164% | 113% (inactive) | 164% (inactive) | 10.4% (active) | 91% (inactive) | -1.11% (inactive) | 92.1% | 91% | -4.21% (inactive) | 9.02% (inactive) |
| CN(C(=O)c1ccccc1Cl)c1ccccc1 | 93.5% | 83.5% (inactive) | 93.5% (inactive) | 92.8% (inactive) | 106% (inactive) | 23.6% (inactive) | 82% | 106% | -8.63% (inactive) | 0.95% (inactive) |
| FC(F)Oc1ccc(-c2csc(Cc3nnc4n3CCCCC4)n2)cc1 | 78% | 102% (inactive) | 78% (inactive) | 110% (inactive) | 97.2% (inactive) | 5.74% (inactive) | 91.5% | 97.2% | -7.26% (inactive) | -9.05% (inactive) |
| COc1ccccc1CNC(=O)C1CCCN(S(=O)(=O)c2cnc[nH]2)C1 (stereo not given) | 94% | 102% (inactive) | 94% (inactive) | 105% (inactive) | 109% (inactive) | 16.7% (inactive) | 92.3% | 109% | 1.47% (inactive) | -0.98% (inactive) |
| CCc1[nH]nc2c1C(c1ccncc1)C(C#N)=C(N)O2 (stereo not given) | 108% | 112% (inactive) | 108% (inactive) | 106% (inactive) | 95.9% (inactive) | -3.88% (inactive) | 99.8% | 95.9% | -4.46% (inactive) | -4.92% (inactive) |
| COc1ccc(CCn2c(NCCCN3CCOCC3)nc3c2c(=O)[nH]c(=O)n3C)cc1 | 84.5% | 86% (inactive) | 84.5% (inactive) | 76.6% (inactive) | 87.3% (inactive) | 0.365% (inactive) | 86.9% | 87.3% | 4.13% (inactive) | 30.3% (active) |
| CCOC(=O)c1[nH]nc(-c2c(O)cc(C)cc2O)c1-c1csc(C)n1 | 94% | 106% (inactive) | 94% (inactive) | 106% (inactive) | 96.5% (inactive) | 6.7% (inactive) | 89.8% | 96.5% | -6.71% (inactive) | -2.91% (inactive) |
| Cc1cc(Cl)cc2c1NC(=O)[C@]21[C@@H]2C(=O)N(Cc3ccccc3)C(=O)[C@@H]2[C@@H]2CCCN21 | 100% | 81% (inactive) | 100% (inactive) | 78% (inactive) | 78.1% (inactive) | -2.8% (inactive) | 80.9% | 78.1% | -3.77% (inactive) | 4.29% (inactive) |
| O=C(c1ccc(Br)o1)N(c1ccc(Br)cc1)C1C=CS(=O)(=O)C1 (stereo not given) | 89% | 156% (inactive) | 89% (inactive) | 80% (inactive) | 87% (inactive) | 5.32% (inactive) | 81.7% | 87% | 5% (inactive) | 21% (inactive) |
| Oc1cnc2ccccc2c1CN1CCOCC1 | 98.5% | 92% (inactive) | 98.5% (inactive) | 113% (inactive) | 101% (inactive) | -2.39% (inactive) | 104% | 101% | -3.16% (inactive) | -0.16% (inactive) |
| O=C(CSc1nc2[nH]ncc2c(=O)n1-c1ccccc1Br)NCc1ccco1 | 100% | 80.5% (inactive) | 100% (inactive) | 95% (inactive) | 82.9% (inactive) | 5.05% (inactive) | 77.8% | 82.9% | -4.61% (inactive) | -1.77% (inactive) |
| CC1CCC(C(=O)NC(C(=O)NCCN2CCC(C)CC2)C(C)C)CC1 (stereo not given) | 126% | 107% (inactive) | 126% (inactive) | 87.6% (inactive) | 81.3% (inactive) | -6.62% (inactive) | 87.9% | 81.3% | -1.04% (inactive) | 13.9% (inactive) |
| Cc1ccccc1OCCN1C(=O)NC2(CCc3ccccc32)C1=O (stereo not given) | 94.5% | 83.5% (inactive) | 94.5% (inactive) | 92.9% (inactive) | 82.7% (inactive) | 0.01% (inactive) | 82.7% | 82.7% | -6.62% (inactive) | 0% (inactive) |
